To fix the notation:
B1: tRNA (parent)
chain: GUUCCGUUGGCGUAAUGGUAACGCGUCUCCCUCCUAAGGAGAAGACUGCGGGUUCGAGUCCCGUACGGAACG

Variants at the floor of the assay were thinned out.

This data set covers variants of B1. The data set is described as follows: yeast fitness relative to wild type (ratio to wild type); higher = fitter; tRNA-Arg(CCU), competitive growth, 37 C, YPD. The procedure, abridged:
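The tRNA-Arg(CCU) gene variants were made by chemical synthesis with a 3% per-site mutation rate at 69 sites and inserted at the native genomic locus of Saccharomyces cerevisiae. After pooling, the strains were competed in YPD at 37°C for 24 hours in six parallel replicates. Gene amplicons from the start population and each end population were read by 100-nucleotide paired-end sequencing, and Darwinian fitness relative to wild type was taken from genotype frequency changes. Genotypes needed ≥ 100 starting reads, and estimates < 0.5 were set to 0.5.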
Turning to C5U U8A, the yeast fitness was 0.632.
As for G6A A37C, the yeast fitness turned out to be 0.824.
On to G6A A14G C24A C31U A40U A70G, for which the yeast fitness was no more than 0.5.
Turning to C5U U19C C29U A42C A57G, the yeast fitness was no more than 0.5.
For C5U U7A A45G G67A, the yeast fitness was no more than 0.5.
As for C5U U13A C29A C31G, the yeast fitness is no more than 0.5.
The result for C5U G48A C55U reads 0.558; that for G6A A14C G58A, 0.613; that for G6A A36U C49G C62U, no more than 0.5.
Turning to C5U U16A C33U C61G A70U, the yeast fitness is no more than 0.5.
The result for C5U G12A A40U G44U A45G C60A reads no more than 0.5; that for G6A A21C C49A A70G, no more than 0.5; that for C5U C31U G41C A43C C60G, no more than 0.5.
With C5U G41A G52C the figure was no more than 0.5.
With C5U G41A G52A the figure was no more than 0.5; with C5U C33U A36C U54C, no more than 0.5.
On to C5U U32G A36U G68C, for which the yeast fitness was no more than 0.5.
With C5U U7A G10A G48C the figure was no more than 0.5.
In the case of C5U C34A G38C, the yeast fitness was no more than 0.5.
As for C5U U8A G18C G23A, the yeast fitness was no more than 0.5.
With C5U U8C G41C, the yeast fitness stood at 0.542.
Regarding C5U C33U U54C G58A, the yeast fitness is 0.703.
With C5U U8G A20G C34A the figure was no more than 0.5; with C5U U28C A36C A40C A42U, no more than 0.5; with C5U U19C A37G G63C, no more than 0.5.
With G6A A40C G41C G68C the figure was no more than 0.5; with C5U U16C G18A C30A G58A G68U, no more than 0.5; with C5U G10A A21G G39A G48C, 0.598.
As for C5U G9A C49A, the yeast fitness is 0.513.
The result for C5U U28A A69C reads 0.541.
Take C5U G12A C60G: the yeast fitness was no more than 0.5.
C5U U28C C29G: the yeast fitness was no more than 0.5.
On to C5U G12A A69C, for which the yeast fitness was found to be 0.724.
Consider G6A A20U C46A C55G, for which the yeast fitness was no more than 0.5.
With C5U U19C G67C A70U the figure was no more than 0.5; with C5U G9C A36G C60G A70G, no more than 0.5.
Take C5U G9A C22U: the yeast fitness came out at 0.593.
For the variant C5U G10A A20G A36U A43C C61G, the yeast fitness is no more than 0.5.
Consider G6A A20C C34A A45U C46U A57C, for which the yeast fitness is no more than 0.5.
The result for C5U U8C U26A reads 0.727; that for C5U G48A, 0.891; that for C5U U16A C34A A70G, no more than 0.5.
Take G6A A21U C62U: the yeast fitness was no more than 0.5.
On to G6A A15C A20U, for which the yeast fitness was 0.56.
With G6A A15C A20G the figure was no more than 0.5; with G6A A20C G23C C27A, no more than 0.5; with C5U C34A G56A, no more than 0.5.
For the variant C5U U8A G38C A42C G63A, the yeast fitness was 0.534.
With C5U U19C G52A the figure was 0.625; with C5U G44A C55U, 0.629; with C5U C46U C60G, no more than 0.5.
Turning to G6A A14G C33A G39C, the yeast fitness is no more than 0.5.
On to C5U U47G G50C, for which the yeast fitness was 0.575.
As for C5U U8C C29G U53G, the yeast fitness was no more than 0.5.
Consider C5U G17A C60A, for which the yeast fitness was no more than 0.5.
With C5U U13G A69U the figure was 0.76; with C5U G18A, 0.76.
With G6A A15C A36U A65C the figure was no more than 0.5; with G6A A15U U59A G68C, no more than 0.5.
With C5U G18A G25C A69C the figure was no more than 0.5; with C5U U47A G48C G51A C61A, 0.564; with C5U U13C C24G U26C A37G G38U U54G C61G, no more than 0.5.
C5U U16G U35A: the yeast fitness is no more than 0.5.
The result for C5U G25A U32G reads no more than 0.5.
With C5U U32G A36U the figure was no more than 0.5.
With C5U U7G C30A A65C the figure was 1.07.
For C5U C55U, the yeast fitness came out at 0.864.
With G6A A14U U64G the figure was 0.664; with C5U G12C A69U, 0.62; with C5U C49A, 0.78.
The result for C5U C49U reads 0.953.
In the case of C5U U7A A14G, the yeast fitness was determined as 0.538.
With C5U U13A C46A C62U C66U the figure was no more than 0.5.
With G6A A21G C49U the figure was 0.791.
The result for G6A A36C A40U reads no more than 0.5; that for C5U U19A G25C A43U, 0.758; that for C5U U8A A65U, no more than 0.5.
With C5U G10A C27G G48C C61G, the yeast fitness was no more than 0.5.
As to C5U U26A C46G, the yeast fitness came to 0.717.
The result for C5U U16A U47C reads 0.785.
With C5U C34U U35C A70C the figure was no more than 0.5.
For the variant C5U G23A G25C, the yeast fitness worked out at 0.65.
The result for C5U C34U reads 0.746; that for C5U C34G, 0.788; that for G6A A20C C61G G68C, no more than 0.5.
With C5U U26A G56C A65C the figure was 0.53.
For C5U G9C C11G C24A U26G C31G A45U C61U, the yeast fitness was no more than 0.5.
With C5U U32C C49G G68C the figure was 0.593; with C5U U8A C61U, 0.548.
The result for C5U G18A G44C reads 0.638; that for G6A A37C A40G, no more than 0.5; that for C5U U7A C34U G56A G67A, no more than 0.5.
In the case of C5U C33U C34U G58C G63A, the yeast fitness was no more than 0.5.
The result for C5U U8C A20G C30A G68U reads no more than 0.5.
C5U U16G G41C G51A C60G A70U: the yeast fitness was no more than 0.5.
The result for C5U U35C C62U G68C reads no more than 0.5.
As to G6A A15C C22U C33G C62A G63C, the yeast fitness was found to be 0.753.
As for C5U G25A A70U, the yeast fitness was 1.05.
As to C5U U28G A42U, the yeast fitness is no more than 0.5.
For C5U U26G G58A, the yeast fitness stood at 0.924.
With C5U G38C G48C G52A the figure was no more than 0.5.
The result for C5U C34A U53A reads 0.562.
With C5U U35C A36G, the yeast fitness stood at 0.801.
Consider C5U U28G A40C, for which the yeast fitness is 0.613.
Regarding C5U U32C G39A C60U C61G G68C, the yeast fitness was no more than 0.5.
Regarding G6A A20G, the yeast fitness turned out to be 0.897.
Regarding C5U C61U A70G, the yeast fitness stood at 0.609.
With G6A A14C G41A A42U G56A G63C the figure was 0.665; with C5U U7C A45C, 0.74.
With C5U U19C G56C U59A A65G, the yeast fitness was no more than 0.5.
Turning to C5U C33G C61A C66U, the yeast fitness is no more than 0.5.
The result for C5U G39A G48A A57U reads 0.565; that for C5U G6C C11A C31G A36C, no more than 0.5; that for G6A A37U A40C, no more than 0.5.
C5U U64A G67U: the yeast fitness is no more than 0.5.
The result for G6A A20G A36G C49G reads no more than 0.5; that for C5U U19A G38C C62G G68C, 0.62.
Take C5U C46U U59G: the yeast fitness came out at 0.538.
In the case of G6A A20U C49U G50U, the yeast fitness is no more than 0.5.
The result for C5U U13A G38C U47G C62U reads no more than 0.5; that for C5U G17A C60G G67A, no more than 0.5; that for C5U U35A A36G, 0.673.
For G6A A36U A37G A40C C66U, the yeast fitness was no more than 0.5.
With C5U G51C C55A C62U A65U A69U the figure was no more than 0.5.
Turning to C5U U53G C62A, the yeast fitness is no more than 0.5.
The result for G6A A21G G23A G58C reads no more than 0.5; that for C5U U26G C33G G50C, no more than 0.5.
On to C5U C62U A65C, for which the yeast fitness was 0.739.
With C5U C61A G67A the figure was 0.576.
As to C5U U13C, the yeast fitness came out at 0.911.
With C5U U13A the figure was 0.842.
With G6A A15G C46U C66U the figure was 0.77; with C5U U16C C31A G67C, no more than 0.5.
On to C5U G50A C66U, for which the yeast fitness stood at 0.637.
The result for C5U G50A C66A reads no more than 0.5.
The result for C5U G9A C22A C55G reads no more than 0.5; that for G6A A20C A70U, 0.739; that for C5U G39A, 0.938.
With C5U G39U the figure was 0.823; with G6A A21C C33G, no more than 0.5.
Turning to C5U U26C, the yeast fitness worked out at 0.862.
The result for C5U G44C C61U reads 0.702; that for C5U U7G C30U G51C C61A, no more than 0.5.
With C5U U16C C55A the figure was 0.627; with C5U G10A A14U C31A C46A A65U, no more than 0.5; with G6A A21C A42G, 0.692.
With C5U U16G A43U G58A the figure was no more than 0.5.
C5U U19C C66U: the yeast fitness amounted to 0.82.
As for C5U U19C C66G, the yeast fitness stood at 0.606.
Regarding G6A A37U C62U, the yeast fitness is no more than 0.5.
The result for C5U U35C A69U reads 0.536; that for G6A, 0.965.
The result for C5U C46U C55A G56C reads no more than 0.5; that for C5U C49U G56U, 0.538; that for G6A A20G C31G C46U G67A, no more than 0.5.
Turning to C5U G48A A69C, the yeast fitness worked out at 0.758.
For C5U U26C A36C U64A, the yeast fitness is no more than 0.5.
The result for C5U U28G C30G A40C A42U reads no more than 0.5; that for G6A A20U G25A, 0.574.
With C5U U28C C46A C66G the figure was 0.534; with G6A A20C A40C A42U G56A C66G, no more than 0.5.
With C5U G9A the figure was 0.972.
Regarding C5U U35G U47A G48A A65U, the yeast fitness came to 0.557.
For C5U C49G A69U, the yeast fitness came to 0.629.
C5U U7G A40G A57U: the yeast fitness was no more than 0.5.
The result for C5U U8A G68A reads 0.544; that for G6A A21G, 0.965.

The values above are taken from the RNAGym collection of RNA variant scans (doi:10.1126/science.aae0568).
